Results as given in ChEMBL document CHEMBL1255409, “In vitro activity of ceftaroline against 623 diverse strains of anaerobic bacteria” (2010).
Converted amounts (≈) assume the structure as drawn.

Columns and labels:
[1] = system: Parabacteroides distasonis; test: Antimicrobial activity against Bacteroides distasonis under anaerobic conditions after 44 hrs by CLSI-M11-47 protocol based agar dilution method; type: functional
How it was run: (§1)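 Reference agar dilution per CLSI M11-A7 with plates made on test day. Clinical isolates were stored at −70°C in 20% skim milk, subcultured twice, and 48-h cell paste was suspended in brucella broth to 0.5 McFarland. About 10^5 CFU/spot was applied with a Steers replicator. Plates were incubated 44 h at 37°C anaerobically. MIC was the lowest concentration giving complete inhibition or marked growth reduction versus the drug-free control.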

Bacteroides fragilis = test: Antimicrobial activity against Bacteroides fragilis spp. under anaerobic conditions after 44 hrs by CLSI-M11-47 protocol based agar dilution method; type: functional; how it was run: as §1
Hoylesella loescheii = test: Antimicrobial activity against Prevotella loescheii under anaerobic conditions after 44 hrs by CLSI-M11-47 protocol based agar dilution method; type: functional
How it was run: (§2)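 Clinical isolates were stored at −70°C in 20% skim milk and identified phenotypically or by partial 16S rRNA sequencing. Each strain was subcultured twice from frozen stock. Cell paste from 48-h cultures was suspended in brucella broth to a 0.5 McFarland standard. About 10^5 CFU per spot were applied by Steers replicator to agar dilution plates prepared on the day of testing. Plates were incubated 44 h at 37°C in an anaerobic chamber. MIC was taken as the lowest concentration giving complete inhibition or marked reduction of growth versus the drug-free control.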

Gemella morbillorum = test: Antimicrobial activity against Gemella morbillorum under anaerobic conditions after 44 hrs by CLSI-M11-47 protocol based agar dilution method; type: functional; how it was run: as §2
Fusobacterium mortiferum = test: Antimicrobial activity against Fusobacterium mortiferum under anaerobic conditions after 44 hrs by CLSI-M11-47 protocol based agar dilution method; type: functional; how it was run: as §1
Cutibacterium acnes = test: Antimicrobial activity against Propionibacterium acnes under anaerobic conditions after 44 hrs by CLSI-M11-47 protocol based agar dilution method; type: functional; how it was run: as §2
Prevotella nanceiensis = test: Antimicrobial activity against Prevotella nanceiensis under anaerobic conditions after 44 hrs by CLSI-M11-47 protocol based agar dilution method; type: functional; conditions: Hoylesella nanceiensis; how it was run: as §2
Anaerococcus tetradius = test: Antimicrobial activity against Anaerococcus tetradius under anaerobic conditions after 44 hrs by CLSI-M11-47 protocol based agar dilution method; type: functional; how it was run: as §1
Prevotella buccae = test: Antimicrobial activity against Prevotella buccae under anaerobic conditions after 44 hrs by CLSI-M11-47 protocol based agar dilution method; type: functional; conditions: Segatella buccae; how it was run: as §2
Solobacterium moorei = test: Antimicrobial activity against Solobacterium moorei under anaerobic conditions after 44 hrs by CLSI-M11-47 protocol based agar dilution method; type: functional; how it was run: as §2
Parvimonas micra = test: Antimicrobial activity against Parvimonas micra under anaerobic conditions after 44 hrs by CLSI-M11-47 protocol based agar dilution method; type: functional; how it was run: as §2
Phocaeicola vulgatus = test: Antimicrobial activity against Bacteroides vulgatus under anaerobic conditions after 44 hrs by CLSI-M11-47 protocol based agar dilution method; type: functional; how it was run: as §1
[2] = system: Actinomyces neuii subsp. anitratus; test: Antimicrobial activity against Actinomyces neuii subsp. anitratus under anaerobic conditions after 44 hrs by CLSI-M11-47 protocol based agar dilution method; type: functional, Winkia neuii subsp. anitrata; conditions: Winkia neuii; how it was run: as §1
Fusobacterium nucleatum = test: Antimicrobial activity against Fusobacterium nucleatum under anaerobic conditions after 44 hrs by CLSI-M11-47 protocol based agar dilution method; type: functional; how it was run: as §2
Prevotella denticola = test: Antimicrobial activity against Prevotella denticola under anaerobic conditions after 44 hrs by CLSI-M11-47 protocol based agar dilution method; type: functional; how it was run: as §2
Bacteroides uniformis = test: Antimicrobial activity against Bacteroides uniformis under anaerobic conditions after 44 hrs by CLSI-M11-47 protocol based agar dilution method; type: functional; how it was run: as §1
[3] = system: Clostridium celerecrescens; test: Antimicrobial activity against Clostridium celerecrescens under anaerobic conditions after 44 hrs by CLSI-M11-47 protocol based agar dilution method; type: functional; conditions: Lacrimispora celerecrescens; how it was run: as §1
Eubacterium contortum = test: Antimicrobial activity against Eubacterium contortum under anaerobic conditions after 44 hrs by CLSI-M11-47 protocol based agar dilution method; type: functional; conditions: Faecalicatena contorta; how it was run: as §1
[4] = system: Peptostreptococcus anaerobius; test: Antimicrobial activity against Peptostreptococcus anaerobius under anaerobic conditions after 44 hrs by CLSI-M11-47 protocol based agar dilution method; type: functional; how it was run: as §2
Lacrimispora sphenoides = test: Antimicrobial activity against Clostridium sphenoides under anaerobic conditions after 44 hrs by CLSI-M11-47 protocol based agar dilution method; type: functional; how it was run: as §1
Prevotella bivia = test: Antimicrobial activity against Prevotella bivia under anaerobic conditions after 44 hrs by CLSI-M11-47 protocol based agar dilution method; type: functional; how it was run: as §2
Clostridium hylemonae = test: Antimicrobial activity against Clostridium hylemonae under anaerobic conditions after 44 hrs by CLSI-M11-47 protocol based agar dilution method; type: functional; how it was run: as §1
Porphyromonas somerae = test: Antimicrobial activity against Porphyromonas somerae under anaerobic conditions after 44 hrs by CLSI-M11-47 protocol based agar dilution method; type: functional; how it was run: as §2
[5] = system: Clostridium paraputrificum; test: Antimicrobial activity against Clostridium paraputrificum under anaerobic conditions after 44 hrs by CLSI-M11-47 protocol based agar dilution method; type: functional; how it was run: as §1
Slackia exigua = test: Antimicrobial activity against Slackia exigua under anaerobic conditions after 44 hrs by CLSI-M11-47 protocol based agar dilution method; type: functional; how it was run: as §2
[6] = system: Lacticaseibacillus rhamnosus; test: Antimicrobial activity against Lactobacillus rhamnosus under anaerobic conditions after 44 hrs by CLSI-M11-47 protocol based agar dilution method; type: functional; how it was run: as §2
Anaerococcus octavius = test: Antimicrobial activity against Anaerococcus octavius under anaerobic conditions after 44 hrs by CLSI-M11-47 protocol based agar dilution method; type: functional; how it was run: as §1
[Clostridium] innocuum = Antimicrobial activity against Clostridium […] under anaerobic conditions after 44 hrs by CLSI-M11-47 protocol based agar dilution method; type: functional; how it was run: as §1
Clostridium cadaveris = test: Antimicrobial activity against Clostridium cadaveris under anaerobic conditions after 44 hrs by CLSI-M11-47 protocol based agar dilution method; type: functional; how it was run: as §1
[7] = system: Paeniclostridium sordellii; test: Antimicrobial activity against Clostridium sordellii under anaerobic conditions after 44 hrs by CLSI-M11-47 protocol based agar dilution method; type: functional; conditions: Paraclostridium sordellii; how it was run: as §1
Eubacterium saburreum = test: Antimicrobial activity against Eubacterium saburreum under anaerobic conditions after 44 hrs by CLSI-M11-47 protocol based agar dilution method; type: functional; conditions: Lachnoanaerobaculum saburreum; how it was run: as §1
Prevotella oris = test: Antimicrobial activity against Prevotella oris under anaerobic conditions after 44 hrs by CLSI-M11-47 protocol based agar dilution method; type: functional; conditions: Segatella oris; how it was run: as §2

## CO/N=C(\C(=O)N[C@@H]1C(=O)N2C(C(=O)O)=C(CSc3nc(=O)c(O)nn3C)CS[C@H]12)c1csc(N)n1 [CEFTRIAXONE]
[1]
  MIC50: > 64 µg/mL
  MIC90: > 64 µg/mL
Bacteroides fragilis
  MIC50: > 64 µg/mL
  MIC90: > 64 µg/mL
Hoylesella loescheii
  MIC50: 1 µg/mL (≈ 1.8 µM)
  MIC90: 8 µg/mL (≈ 14.4 µM)
Gemella morbillorum
  MIC50: 0.25 µg/mL (≈ 0.451 µM)
  MIC90: 16 µg/mL (≈ 28.9 µM)
Fusobacterium mortiferum
  MIC50: > 64 µg/mL
  MIC90: > 64 µg/mL
Cutibacterium acnes
  MIC50: 0.015 µg/mL (≈ 0.027 µM)
  MIC90: 0.06 µg/mL (≈ 0.108 µM)
Prevotella nanceiensis
  MIC50: 1 µg/mL (≈ 1.8 µM)
  MIC90: 8 µg/mL (≈ 14.4 µM)
Anaerococcus tetradius
  MIC50: 0.25 µg/mL (≈ 0.451 µM)
  MIC90: 0.5 µg/mL (≈ 0.902 µM)
Prevotella buccae
  MIC50: 0.25 µg/mL (≈ 0.451 µM)
  MIC90: 64 µg/mL (≈ 115 µM)
Solobacterium moorei
  MIC50: 0.5 µg/mL (≈ 0.902 µM)
  MIC90: 2 µg/mL (≈ 3.61 µM)
Parvimonas micra
  MIC50: 0.5 µg/mL (≈ 0.902 µM)
  MIC90: 1 µg/mL (≈ 1.8 µM)
Phocaeicola vulgatus
  MIC50: > 64 µg/mL
  MIC90: > 64 µg/mL
[2]
  MIC50: 0.125 µg/mL (≈ 0.225 µM)
  MIC90: 0.5 µg/mL (≈ 0.902 µM)
Fusobacterium nucleatum
  MIC50: 0.125 µg/mL (≈ 0.225 µM)
  MIC90: 0.5 µg/mL (≈ 0.902 µM)
Prevotella denticola
  MIC50: 1 µg/mL (≈ 1.8 µM)
  MIC90: 8 µg/mL (≈ 14.4 µM)
Bacteroides uniformis
  MIC50: > 64 µg/mL
  MIC90: > 64 µg/mL
[3]
  MIC50: 2 µg/mL (≈ 3.61 µM)
  MIC90: 64 µg/mL (≈ 115 µM)
Eubacterium contortum
  MIC50: 0.5 µg/mL (≈ 0.902 µM)
  MIC90: 2 µg/mL (≈ 3.61 µM)
[4]
  MIC50: 2 µg/mL (≈ 3.61 µM)
  MIC90: 8 µg/mL (≈ 14.4 µM)
Lacrimispora sphenoides
  MIC50: 2 µg/mL (≈ 3.61 µM)
  MIC90: 64 µg/mL (≈ 115 µM)
Prevotella bivia
  MIC50: 2 µg/mL (≈ 3.61 µM)
  MIC90: > 64 µg/mL
Clostridium hylemonae
  MIC50: 2 µg/mL (≈ 3.61 µM)
  MIC90: 64 µg/mL (≈ 115 µM)
Porphyromonas somerae
  MIC50: 0.015 µg/mL (≈ 0.027 µM)
  MIC90: 64 µg/mL (≈ 115 µM)
[5]
  MIC50: 2 µg/mL (≈ 3.61 µM)
  MIC90: 64 µg/mL (≈ 115 µM)
Slackia exigua
  MIC50: 0.5 µg/mL (≈ 0.902 µM)
  MIC90: 2 µg/mL (≈ 3.61 µM)
[6]
  MIC50: 32 µg/mL (≈ 57.7 µM)
  MIC90: 64 µg/mL (≈ 115 µM)
Anaerococcus octavius
  MIC50: 0.25 µg/mL (≈ 0.451 µM)
  MIC90: 16 µg/mL (≈ 28.9 µM)
[Clostridium] innocuum
  MIC50: 8 µg/mL (≈ 14.4 µM)
  MIC90: 16 µg/mL (≈ 28.9 µM)
Clostridium cadaveris
  MIC50: 2 µg/mL (≈ 3.61 µM)
  MIC90: 64 µg/mL (≈ 115 µM)
[7]
  MIC50: 2 µg/mL (≈ 3.61 µM)
  MIC90: 64 µg/mL (≈ 115 µM)
Eubacterium saburreum
  MIC50: 0.5 µg/mL (≈ 0.902 µM)
  MIC90: 2 µg/mL (≈ 3.61 µM)
Prevotella oris
  MIC50: 1 µg/mL (≈ 1.8 µM)
  MIC90: 8 µg/mL (≈ 14.4 µM)
